# Screening results: PubChem BioAssay, several laboratories
# Rows were chosen to be rich in hits. Some 2% of all compounds tested hit in one or more screens of this group.
# PABP1 MLLE inh – inhibitors of microRNA-mediated deadenylation, human PABP1 MLLE binding; GST-MLLE / FITC-PAM2 fluorescence polarization; inhibition, % at 20 µM; 0.36% of 360,000 active; AID 588489; in the data active = inhibition above about 35%, passing the limit was not always enough
# Target sequence (P11940 whole entry, looked up): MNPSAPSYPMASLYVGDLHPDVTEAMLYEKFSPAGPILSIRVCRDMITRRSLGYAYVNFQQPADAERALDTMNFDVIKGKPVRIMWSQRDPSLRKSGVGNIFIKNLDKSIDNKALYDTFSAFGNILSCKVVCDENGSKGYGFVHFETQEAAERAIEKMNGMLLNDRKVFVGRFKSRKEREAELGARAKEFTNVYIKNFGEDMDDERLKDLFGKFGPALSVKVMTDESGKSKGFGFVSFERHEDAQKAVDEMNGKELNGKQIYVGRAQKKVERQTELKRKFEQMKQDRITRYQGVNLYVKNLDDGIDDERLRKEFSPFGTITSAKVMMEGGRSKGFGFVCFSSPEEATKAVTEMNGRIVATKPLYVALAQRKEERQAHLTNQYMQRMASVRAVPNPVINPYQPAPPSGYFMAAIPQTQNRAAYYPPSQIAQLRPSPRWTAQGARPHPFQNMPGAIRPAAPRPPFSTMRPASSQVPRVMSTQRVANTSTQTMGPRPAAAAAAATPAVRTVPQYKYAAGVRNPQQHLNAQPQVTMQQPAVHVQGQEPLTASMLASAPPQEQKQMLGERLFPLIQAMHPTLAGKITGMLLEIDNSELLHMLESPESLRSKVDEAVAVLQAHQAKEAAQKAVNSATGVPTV
# HCV core dimer – blocks dimerization of HCV core protein; inhibition, % at 5 µM; 0.33% of 300,000 active; TR-FRET GST/Flag-core106 dimerization, 1536-well;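 active = inhibition above the mean of all tested compounds plus 3 SD, set per screening campaign, cut at about 45% in these data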
#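 Assay system: Tagged HCV core106 pair (GST and Flag) | Buffer or medium: KF-containing HEPES buffer, pH 7.45, DTT, CHAPS, BSA | Also added: Eu donor and XL665 acceptor anti-tag antibodies | Dosing: One concentration, 5 µM, in 0.5% DMSO | Timing: 4 h at 22.5 °C | Technique: TR-FRET 671 and 617 nm emission | Repeats: Singlicate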
# eIF4H inh – inhibitors of RNA binding by human eIF4H | Q15056 | eIF4H fluorescence polarization binding assay | AID 2012 | 0.94% of 290,000 active | inhibition, % at 35 µM;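 also: calls also rest on retests at 20 µM and on dose response follow-up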
# PABP polyA inh – PABP-poly(A) binding inhibition. PABP-poly(A) RNA binding, fluorescence polarization. inhibition, % at 35 µM. 1% of 290,000 active. AID 2014;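 also: calls also rest on retests at 20 µM and on dose response follow-up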
# HCV NS3 hel inh – HCV NS3 helicase inhibition. NS3 helicase DNA unwinding, Cy5 molecular beacon fluorescence. inhibition, % at 10.9 µM. 0.56% of 290,000 active;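 active = inhibition above the mean of all tested compounds plus 3 SD, set per campaign, cut at about 35% in these data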
#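 Test system: hepatitis C virus NS3 helicase domain fragment enzyme. Also added: annealed dual-labelled DNA beacon duplex, ATP-started. Timing: 60 min unwinding reaction at 25 °C after ATP addition. Technique: Cy5 fluorescence. Measure: % inhibition of unwinding.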
# FID counter – displaces DNA intercalator in HCV helicase counter-screen | 0.17% of 290,000 active | DNA fluorescent intercalator displacement, fluorescence | inhibition, % at 7.9 µM; in the data active = inhibition above about 37%;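 also: higher means more ethidium bromide displaced from hairpin DNA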
# Numbers stand for hits; 0 = inactive; - = no result shown; + = active, no number. Unless noted, no rule for the calls is given here.
SMILES,PABP1 MLLE inh,HCV core dimer,eIF4H inh,PABP polyA inh,HCV NS3 hel inh,FID counter
CCN(CC)c1ccc(C(=O)OCc2cc(=O)oc3cc(O)ccc23)cc1,0,50,0,0,0,0
CCOC(=O)CSC1=C(C#N)C(c2ccccc2OCC)C(C#N)C(=O)N1 (centres undefined),0,0,0,0,0,0
Cc1ccc2nc3c(c(N)c2c1)CCN3c1ccccc1,0,0,51,0,0,0
Cc1ccc(CN2C(=O)N/C(=C\c3ccc(-c4ccc(C(=O)O)cc4C)o3)C2=O)cc1,0,0,87.2,72.9,0,0
CC(=O)c1c(COC(=O)c2cccnc2)nc2ccccc2[n+]1[O-],0,0,0,63.6,0,0
O=C(CSc1ccc2nnc(-c3ccccc3)n2n1)N1CCCCC1,40,0,-,-,-,-
COc1ccc(NC(=O)c2cc(-c3ccc(F)cc3OC)n[nH]2)c(C)c1,0,-,-,-,-,-
O=C(CSc1nnc(-c2cccnc2)n1Cc1ccco1)N1CCc2ccccc21,0,0,0,0,0,0
NC(=O)CSc1nc2scc(-c3ccco3)c2c(=O)n1-c1ccccc1,0,0,67,51,0,0
Cc1nn(-c2ccccc2)c(C)c1/C=N/NC(=O)CSc1nc2ccccc2c(=O)n1-c1ccc(Br)cc1,0,59,0,0,0,0
COc1cc2c(cc1OC)C(c1ccc([N+](=O)[O-])cc1)NC(=O)C2 (centres undefined),0,0,0,0,0,0
CC[C@]12CCCN3CCc4c(n(c5ccccc45)[C@](O)(C(=O)OC)C1)[C@@H]32,0,0,-,-,-,-
Cc1c(NC(=S)Nc2cccc(Cl)c2)c(=O)n(-c2ccccc2)n1C,0,0,+,0,0,0
O=c1[nH]c(CN2CCc3ccccc32)nc2scc(-c3cccs3)c12,0,47.7,0,0,0,0
CCc1c(C)sc2nc3c(C(=O)N4CCOCC4)cc(C(=O)c4cc(F)ccc4O)cn3c(=O)c12,0,0,0,0,0,0
NC(=O)CC1NC(=O)c2cc([N+](=O)[O-])cc(I)c2OCCC(C(N)=O)NC(=O)[C@@H]2CCCN2C1=O (some centres undefined),-,0,+,0,0,0
O=C(COC(=O)c1ccccc1O)NC1CCCc2ccccc21 (centres undefined),0,-,-,-,-,-
CCCCn1c(N)c(C(=S)NC(=O)CC(C)C)c(=O)n(C)c1=O,41.0,-,0,0,0,0
Cc1ccc(C(O)c2ncc(-c3ccc(Cl)cc3)[nH]2)cc1 (centres undefined),0,-,-,-,-,-
COc1ccc(C2CC=C(C(C)=O)CN2S(=O)(=O)c2ccc(C)cc2)cc1 (centres undefined),0,-,-,-,-,-
CC(C)(C)OC(=O)[C@H](Cc1ccccc1)NC(=O)c1ncn2c1c(=O)[nH]c1ccc(Br)cc12,0,-,-,-,-,-
COc1ccc(N2CCN(C(=O)c3ccc(Cl)c(S(=O)(=O)N4CCOCC4)c3)CC2)cc1,0,-,-,-,-,-
O=C1C(Cl)=C(NCCc2ccccc2)C(=O)N1CCc1ccccc1,0,0,0,0,0,0
NC(=O)c1c(NC(=O)c2cccc(N3C(=O)CCC3=O)c2)sc2c1CCCCC2,0,0,0,0,0,0
CNC(C)C#Cc1ccc2oc3cccc(OC)c3c(=O)c2c1 (centres undefined),0,0,0,0,0,0
SMILES,PABP1 MLLE inh,HCV core dimer,eIF4H inh,PABP polyA inh,HCV NS3 hel inh,FID counter
O=c1c2c([nH]c3ccccc13)CCCC2,0,0,0,0,0,0
CCN(CC(=O)Nc1ccc(NC(C)=O)cc1)C(=O)/C=C/c1ccc(C)o1,0,-,-,-,-,-
COc1ccc(C=Nc2ccc3[nH]ncc3c2)c(O)c1,0,0,77.4,37.0,0,0
Cc1cccc(OC(=O)c2ccc3c(=O)n4c(nc3c2)CCC4)c1,0,-,-,-,-,-
CC1=CCC(C(=O)O)C(C(=O)NC2CCCCC2)C1 (centres undefined),0,0,70.3,0,0,0
O=C(NNC(=O)c1ccccc1F)c1cccc(-n2cccc2)c1,0,53,-,-,-,-
C=CCn1c(C)cc(C(=O)CSc2nc3ccccc3o2)c1C,0,0,70.3,79.3,0,0
CCc1ccc(-n2cccc2/C=C2/C(=N)N3C(=NC2=O)SN=C3S(C)(=O)=O)cc1,0,49,0,0,0,0
CC(=O)OCCCCCCCCCCC[N+]1(C)CCCCC1,0,0,0,63.7,0,0
